{
  "source": "paper PMC2652733",
  "about": "(Bioconjugate chemistry, 2009)",
  "key": {"RIF tumor cells": {"system": "RIF tumor cells", "assay": "In vitro photosensitizing efficacy", "type": "cell-based", "settings": "for in vitro photosensitizing ability (comparative): 24 h post-incubation, light dose 6.0 J/cm^2, drug concentration 1.0 μM and higher, 700 nm; for in vitro photosensitizing ability: lower light and drug doses, RIF cells", "summary_of_the_method": "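RIF cells were grown in α-MEM with 10% FCS and plated at 5 × 10³ cells/well overnight. Test compound was added at varied concentrations for 24 h at 37°C in the dark, then replaced with drug-free medium. Cells were irradiated with a 700 nm dye laser (3.2 mW/cm², 0-6 J/cm²) and kept 48 h in the dark. MTT was added for 4 h, followed by DMSO and a 560 nm read. Survival was expressed as % of the drug-no-light control, with 4 replicate wells.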"}, "[1]": {"assay": "Biodistribution of 124I-labeled compounds", "type": "in vivo, C3H mice bearing RIF tumors", "summary_of_the_method": "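RIF cells (3 × 10⁵ in 30 μl complete α-MEM) were implanted s.c. in the axilla of C3H mice and grown to 4-5 mm diameter (~5 days). The 124I-labelled test compound, in saline with 10% ethanol, was given via tail vein at 50-200 μCi. Thyroid uptake was not blocked. 3-4 mice per time point were killed at 24-96 h. Organs, blood and tail were weighed and gamma-counted, giving %ID/g.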"}, "RIF tumors": {"system": "RIF tumors", "assay": "In vivo photosensitizing", "design": "species or system C3H mice"}, "[2]": {"settings": "24h PI, C3H mice bearing RIF tumors, i.v. 50-200 uCi"}, "[3]": {"settings": "dose 2μmol/kg, 705 nm, 135 J/cm^2, 75 mW/cm^2"}},
  "data": [
    {"molecule": "CCc1c(C)c2cc3nc(cc4[nH]c(c5c6nc(cc1[nH]2)C(C)=C6C(=O)N(Cc1cccc(I)c1)C5=O)[C@@H](CCC(=O)OC)[C@@H]4C)C(C)=C3C(C)OC", "note": "(stereo partly shown) [compound 10, 3-{1’- (methoxy)ethyl}purpurin-18-N-(3-iodo)benzylimide methyl ester]", "values": [
      {"measurement": "in vitro photosensitizing ability (comparative)", "setting": "RIF tumor cells", "result": "enhanced efficacy over the isomers 4 and 5"},
      {"measurement": "tumor uptake (abstract statement)", "setting": "[1]; methyl ether analog versus purpurinimide 5", "result": "improved tumor uptake"},
      {"measurement": "in vivo PDT efficacy, fold less effective over the lead compound 1", "setting": "RIF tumors; 705 nm (10), 135 J/cm^2, 75 mW/cm^2, 24 h post-injection", "result": "at least 1.5 fold"},
      {"measurement": "in vivo PDT activity compared with hexyl ether analog 5", "setting": "RIF tumors; doses of 1.0 and 2.5 mmol/kg, 705 nm, 135 J/cm^2, 75 mW/cm^2, 24 h post-injection", "result": "enhanced activity"}
    ]},
    {"molecule": "^124I- labeled analog of 3-{1’- (3-iodobenzyloxy)ethyl}purpurin-18-N-hexylimide methyl ester [compound 8]", "values": [
      {"measurement": "liver uptake in comparison of the 124I-analog of pyropheophorbide 1", "setting": "[1]; [2]", "result": 32, "unit": "fold"},
      {"measurement": "spleen uptake in comparison of the 124I-analog of pyropheophorbide 1", "setting": "[1]; [2]", "result": 85, "unit": "fold"}
    ]},
    {"molecule": "CCCCCCN1C(=O)C2=C(C)c3cc4[nH]c(cc5nc(cc6[nH]c(c(c2n3)C1=O)[C@@H](CCC(=O)OC)[C@@H]6C)C(C)=C5C(C)OCc1cccc(I)c1)c(C)c4CC", "note": "(stereo partly shown) [compound 4, 3-{1’- (3-iodobenzyloxy)ethyl}purpurin-18-N-hexylimide methyl ester]", "values": [
      {"measurement": "in vitro photosensitizing ability", "setting": "RIF tumor cells", "result": "ineffective"},
      {"measurement": "toxicity after PDT treatment", "setting": "RIF tumors; [3]", "result": "toxic and all mice died within 24 h PDT treatment"}
    ]},
    {"molecule": "CCc1c(C)c2cc3nc(cc4[nH]c(c5c6nc(cc1[nH]2)C(C)=C6C(=O)C5)[C@@H](CCC(=O)OC)[C@@H]4C)C(C)=C3C(C)OCc1cccc(I)c1", "note": "(stereo partly shown) [compound 1, 3-{1’- (3-iodobenzyloxy)ethyl}pyropheophorbide-a methyl ester]", "values": [
      {"measurement": "mice tumor free on day 60", "setting": "RIF tumors; dose 1.5 μmol/kg i.v., 665 nm, 135 J/cm^2, 75 mW/cm^2 at 24 h post injection, 5 mice/group", "result": "4/5"}
    ]},
    {"molecule": "CCCCCCOC(C)C1=C(C)c2cc3[nH]c(c4c5nc(cc6[nH]c(cc1n2)c(C)c6CC)C(C)=C5C(=O)N(Cc1cccc(I)c1)C4=O)[C@@H](CCC(=O)OC)[C@@H]3C", "note": "(stereo partly shown) [compound 5, 3-{1’- (Hexyloxy)ethyl}purpurin-18-N-(3-iodo)benzylimide methyl ester]", "values": [
      {"measurement": "in vitro photosensitizing ability (comparative)", "setting": "RIF tumor cells", "result": "more effective than the structural isomer 4"},
      {"measurement": "in vitro photosensitizing ability", "setting": "RIF tumor cells", "result": "ineffective"},
      {"measurement": "in vivo PDT activity", "setting": "RIF tumors; [3]", "result": "did not show any significant activity"},
      {"measurement": "in vivo PDT activity", "setting": "RIF tumors; doses 2.5 and 3.0 μmol/kg, 705 nm, 135 J/cm^2, 75 mW/cm^2", "result": "quite effective"}
    ]}
  ]
}
